The text below walks through data of ChEMBL document CHEMBL1153488, “Discovery of (3-endo)-3-(2-cyano-2,2-diphenylethyl)-8,8-dimethyl-8-azoniabicyclo[3.2.1]octane bromide as an efficacious inhaled muscarinic acetylcholine receptor antagonist for the treatment of COPD” (Bioorg Med Chem Lett, 2009).

For experiment [1], the target named is T1, Muscarinic acetylcholine receptor M1 (Homo sapiens) (UniProt P11229).
T1 sequence (whole entry): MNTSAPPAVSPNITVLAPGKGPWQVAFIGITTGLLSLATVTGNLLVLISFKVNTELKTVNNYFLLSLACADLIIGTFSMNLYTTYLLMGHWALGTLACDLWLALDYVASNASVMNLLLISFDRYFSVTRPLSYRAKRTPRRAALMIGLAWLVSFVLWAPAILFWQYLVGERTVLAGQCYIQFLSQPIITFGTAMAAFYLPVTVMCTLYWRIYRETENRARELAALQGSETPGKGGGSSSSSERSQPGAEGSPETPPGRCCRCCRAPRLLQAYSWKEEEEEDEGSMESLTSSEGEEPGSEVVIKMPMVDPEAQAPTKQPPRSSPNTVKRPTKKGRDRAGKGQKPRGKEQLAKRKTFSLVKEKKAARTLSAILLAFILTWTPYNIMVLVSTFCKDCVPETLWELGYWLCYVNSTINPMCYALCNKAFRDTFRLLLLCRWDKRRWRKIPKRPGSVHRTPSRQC
Briefly: Agonist activity at human cloned muscarinic M1 receptor expressed in CHO cells assessed as effect on calcium mobilization by FLIPR. Type of experiment: functional, cell-based. The procedure, abridged: (§1)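 CHO cells stably carrying cloned human M1, M2 or M3 receptor; compound applied alone and checked for direct receptor stimulation, read as calcium mobilization on a standard FLIPR protocol.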

Experiment [2] deals with T2, Muscarinic acetylcholine receptor M1 (Homo sapiens, UniProt P11229).
T2 sequence (P11229 whole entry): T1 sequence (whole entry)
Briefly: Antagonist activity against human cloned muscarinic M1 receptor expressed in CHO cells assessed as inhibition of acetylcholine-induced calcium mobilization by measuring ratio of acetylcholine EC50 in presence and absence of compound by FLIPR assay. The class given is functional, cell-based. To be noted: read-out: pA2 (converted). The procedure, abridged: (§2)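 Run as pA2 determination on FLIPR in CHO cells expressing human M1 or M2 receptor: ACh concentration–response run with and without a single concentration of compound, calcium mobilization read, and the ratio of ACh EC50 values used to derive pA2.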
Background: Calcium flux is commonly read through the fluorescence of an indicator in the cells.

Experiment [3] addresses T2, Muscarinic acetylcholine receptor M1. Briefly: Displacement of [3H]N-methyl Scopolamine from human cloned muscarinic M1 receptor expressed in CHO cell membrane. The class given is cell membranes. The procedure, abridged:
(§3)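 SPA format with CHO cell membrane preparations bearing human M1 or M2 receptor; competition versus 0.5 nM [3H]-N-methyl scopolamine; Ki reported; mean of two or more independent assays.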
(In general: Loss of bound radioactivity is the signal in a displacement assay; it reports binding, not function.)

Experiment [4] shares this target. Briefly: Antagonist activity against human cloned muscarinic M1 receptor expressed in CHO cells assessed as inhibition of acetylcholine-induced calcium mobilization by FLIPR. The class given is functional, cell-based.
Experiment [5] has as its target T3, Muscarinic acetylcholine receptor M3 (Homo sapiens, UniProt P20309). Briefly: Displacement of [3H]N-methyl Scopolamine from human cloned muscarinic M3 receptor expressed in CHO cell membrane. The class given is cell membranes. The method in brief: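 SPA-format competition binding on membranes from CHO cells expressing the human M3 receptor, against 0.5 nM [3H]-N-methyl scopolamine. Ki values are the mean of two or more independent assays.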
Target sequence in this assay (P20309 whole entry): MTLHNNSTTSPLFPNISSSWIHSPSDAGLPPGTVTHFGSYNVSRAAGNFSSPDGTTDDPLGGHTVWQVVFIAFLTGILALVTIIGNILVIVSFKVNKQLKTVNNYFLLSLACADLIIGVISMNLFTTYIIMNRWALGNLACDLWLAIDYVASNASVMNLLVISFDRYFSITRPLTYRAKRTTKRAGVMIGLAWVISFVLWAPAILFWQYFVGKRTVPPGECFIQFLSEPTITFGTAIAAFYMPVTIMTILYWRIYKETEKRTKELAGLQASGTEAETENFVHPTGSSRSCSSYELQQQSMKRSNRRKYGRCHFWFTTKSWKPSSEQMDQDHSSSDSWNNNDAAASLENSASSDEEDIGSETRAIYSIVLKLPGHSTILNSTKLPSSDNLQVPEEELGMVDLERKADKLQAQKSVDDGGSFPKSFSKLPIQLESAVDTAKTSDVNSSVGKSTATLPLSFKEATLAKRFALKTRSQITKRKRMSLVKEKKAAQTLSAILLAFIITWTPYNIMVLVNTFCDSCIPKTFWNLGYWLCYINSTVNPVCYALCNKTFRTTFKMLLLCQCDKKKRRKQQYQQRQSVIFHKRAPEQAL

Experiment [6] deals with T4, Muscarinic acetylcholine receptor M2 (Homo sapiens) (UniProt P08172).
T4 sequence (whole entry): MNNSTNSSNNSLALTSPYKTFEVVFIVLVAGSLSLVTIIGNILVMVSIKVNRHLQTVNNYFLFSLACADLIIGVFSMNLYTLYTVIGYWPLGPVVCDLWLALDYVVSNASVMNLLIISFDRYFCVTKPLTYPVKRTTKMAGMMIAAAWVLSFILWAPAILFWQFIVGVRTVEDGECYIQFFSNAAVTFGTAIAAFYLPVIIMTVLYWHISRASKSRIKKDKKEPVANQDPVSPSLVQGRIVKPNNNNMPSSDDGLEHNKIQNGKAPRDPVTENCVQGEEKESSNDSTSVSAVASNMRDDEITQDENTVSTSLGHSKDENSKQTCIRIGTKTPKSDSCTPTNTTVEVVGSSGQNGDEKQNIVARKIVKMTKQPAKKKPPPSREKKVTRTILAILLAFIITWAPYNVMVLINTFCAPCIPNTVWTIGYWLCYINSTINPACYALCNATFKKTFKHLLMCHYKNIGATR
Briefly: Agonist activity at human cloned muscarinic M2 receptor expressed in CHO cells assessed as effect on calcium mobilization by FLIPR. Type of experiment: functional, cell-based. The procedure, abridged:
as §1

The target in experiment [7] is T5, Muscarinic acetylcholine receptor M2 (Homo sapiens, UniProt P08172).
T5 sequence (P08172 whole entry): T4 sequence (whole entry)
In words: Displacement of [3H]N-methyl Scopolamine from human cloned muscarinic M2 receptor expressed in CHO cell membrane. The class given is cell membranes. The procedure, abridged: as §3

Experiment [8] has as its target T5, Muscarinic acetylcholine receptor M2. Briefly: Antagonist activity against human cloned muscarinic M2 receptor expressed in CHO cells assessed as inhibition of acetylcholine-induced calcium mobilization by measuring ratio of acetylcholine EC50 in presence and absence of compound by FLIPR assay. The class given is functional, cell-based. The following applies: read-out: pA2 (converted). The procedure, abridged:
as §2

The target of experiment [9] is T3, Muscarinic acetylcholine receptor M3. In words: Antagonist activity against human cloned muscarinic M3 receptor expressed in CHO cells assessed as inhibition of acetylcholine-induced calcium mobilization by measuring ratio of acetylcholine EC50 in presence and absence of compound by FLIPR assay. The class given is functional, cell-based. The following applies: read-out: pA2 (converted). The method in brief: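 CHO cells expressing cloned human M3 receptor, stimulated with ACh. Calcium mobilization read by a standard FLIPR protocol. ACh EC50 was measured with and without a single concentration of compound, and pA2 was derived from the ratio of the EC50s.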
Target sequence in this assay (P20309 whole entry): as the sequence (P20309 whole entry) above

The subject of experiment [10] is Mus musculus. Briefly: Bronchoprotection in Balb/C mouse bronchoconstriction model assessed as inhibition of aerosolized methacholin-induced bronchoconstriction at 50 ug administered intranasally 24 hrs before methacholin challenge. The class given is functional. The method in brief:
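Conscious mice given compound by inhalation at 50 µg per mouse 24 h before challenge with aerosolized methacholine; bronchoconstriction inhibition recorded.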

Experiment [11] has as its target T3, Muscarinic acetylcholine receptor M3. In words: Agonist activity at human cloned muscarinic M3 receptor expressed in CHO cells assessed as effect on calcium mobilization by FLIPR. The class given is functional, cell-based. The procedure, abridged: as §1
Target sequence in this assay (P20309 whole entry, looked up): as the sequence (P20309 whole entry) above
Experiment [12] has the same target. Briefly: Antagonist activity against human cloned muscarinic M3 receptor expressed in CHO cells assessed as inhibition of acetylcholine-induced calcium mobilization by FLIPR. The class given is functional, cell-based.
Target sequence in this assay (P20309 whole entry): as the sequence (P20309 whole entry) above
Experiment [13] has as its target T5, Muscarinic acetylcholine receptor M2. Briefly: Antagonist activity against human cloned muscarinic M2 receptor expressed in CHO cells assessed as inhibition of acetylcholine-induced calcium mobilization by FLIPR. The class given is functional, cell-based.
The subject of experiment [14] is Mus musculus. Briefly: Bronchoprotection in Balb/C mouse bronchoconstriction model assessed as inhibition of aerosolized methacholin-induced bronchoconstriction at 5 ug administered intranasally before 0.25 to 48 hrs before methacholin challenge. The class given is functional, organism-based. The procedure, abridged: (§4)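 Balb/C mice (n = 4) dosed intranasally at 0.5 or 5.0 µg per mouse, then challenged with aerosolized methacholine 30 mg/ml for 2 min at 0.25–48 h after dosing; Penh by plethysmography over 5 min, expressed as post-drug/pre-drug Penh ratio.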

Experiment [15] relates to Mus musculus. In words: Bronchoprotection in Balb/C mouse bronchoconstriction model assessed as inhibition of aerosolized methacholin-induced bronchoconstriction at 5 ug administered intranasally 24 hrs before methacholin challenge. Type of experiment: functional.
Experiment [16] relates to Mus musculus. In words: Bronchoprotection in Balb/C mouse bronchoconstriction model assessed as inhibition of aerosolized methacholin-induced bronchoconstriction at 0.5 ug administered intranasally before 0.25 to 48 hrs before methacholin challenge. The class given is functional, organism-based. The procedure, abridged:
as §4

For experiment [17], the system named is Mus musculus. Briefly: Bronchoprotection in Balb/C mouse bronchoconstriction model assessed as inhibition of aerosolized methacholin-induced bronchoconstriction administered intranasally before 5 hrs before methacholin challenge. Type of experiment: functional, organism-based. The procedure, abridged: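 Balb/C mice (n = 4) dosed intranasally across a dose range (µg/mouse), challenged 5 h later with aerosolized methacholine 30 mg/ml for 2 min; Penh by whole-body plethysmography over 5 min; ratio of post-drug to pre-drug Penh (1.0 = 0% inhibition, 0.0 = 100%); ED50 from dose–response.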

Each structure is given as a SMILES string. The source made the active and inactive calls. The rule behind the calls is not given here. Where only a bound is given, the exact number is not on record here.

In the case of `CN1[C@@H]2CC[C@H]1C[C@@H](CC(O)(c1ccccc1)c1ccccc1)C2`, the result in experiment [1], in [6] and in experiment [11] was inactive. The Kb in experiment [2] was 0.794 nM; in experiment [8], 3.98 nM; in experiment [9] it was 2.51 nM. In addition, the inhibition constant (Ki) in [3] is 0.501 nM; in [5] it was 2 nM; in experiment [7], 6.31 nM. Besides, the IC50 in experiment [4], in [12] and in [13] was under 10 nM in each case. For the same molecule, in experiment [10], the “inhibition (INH)” value is recorded as under 5%.
For `C[N+]1(C)[C@@H]2CC[C@H]1C[C@@H](CC(C#N)(c1ccccc1)c1ccccc1)C2.[Br-]`, the result in experiment [1], in [6] and in experiment [11] was inactive. In addition, the Kb in [2] is 0.00398 nM; in experiment [8] it was 0.0501 nM; in [9], 0.02 nM. Besides, the outcome in experiment [14] and in [16] was Active. Also, the results for the inhibition constant Ki in experiment [3], in experiment [5] and in experiment [7] were 0.0501 nM, 0.0631 nM and 0.158 nM, respectively. Also, the “inhibition (INH)” value in [15] is over 95%. The IC50 in experiment [4], in [12] and in experiment [13] was under 10 nM throughout. The Activity result in experiment [17] was “Dose-dependent effect”.

A word on the Ki: it is a measure of affinity in units of concentration, obtained from inhibition or displacement. A higher Ki goes with lower affinity. Broadly, the IC50 is the concentration that inhibits the measured activity by half.
